The results in this text go back to ChEMBL document CHEMBL4364248, “Discovery of 1,2,4-oxadiazole-Containing hydroxamic acid derivatives as histone deacetylase inhibitors potential application in cancer therapy” (Eur J Med Chem, 2019).

Data set [1] concerns JeKo-1. Kind of data set: Induction of apoptosis in human JeKo1 cells after 48 hrs by annexin V-FITC/propidium iodide staining-based flow cytometric method. Format: functional, cell-based. An outline of the steps:
(§1)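 Jeko-1 cells were grown in RPMI-1640 with 10% FBS at 37 °C under 5% CO2. They were exposed to 0, 10, 100 or 1000 nM for 48 h, then apoptosis induction was analysed.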

A further data set concerns MM1.S. Kind of data set: Antiproliferative activity against human MM1S cells after 72 hrs by MTT assay. The format is functional, cell-based. (In general: Tetrazolium dyes change colour on reduction, which living cells bring about.)
The nature of data set [2]: Toxicity in NOD/SCID mouse xenografted with human Daudi cells at 10 mg/kg, iv treated on day 1,3 and 5 per week and measured for every 2 days. Format: organism-based. The settings on record: in vivo, 48 h. An outline of the steps: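 Female NOD/SCID mice (5–6 weeks) bearing s.c. Daudi xenografts, six per group. Dosing was 10 mg/kg i.v. or 20 mg/kg p.o. in 8% HP-β-CD on days 1, 3 and 5 weekly. Behaviour was observed, and organ tissues were collected at sacrifice for H&E staining.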

Data set [3] can be described thus: AUC ( 0 to t) in Sprague-Dawley rat at 5 mg/kg, po measured upto 24 hrs by LC-MS/MS analysis. Also noted: dose 5 mg/kg, time < 24 hr, route oral. The format is ADME, organism-based. The note with it: in vivo. The gist of the method:
(§2)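 SD rats (200-250 g), six per time point, given 5 mg/kg as a tail-vein bolus or orally. Blood was taken by cardiac puncture before dosing and at 5, 15, 30, 45 min and 1, 2, 4, 6, 8, 10, 12 and 24 h. Plasma was spun at 4000 g for 15 min at 4 °C and stored at -80 °C. Analysis was LC-MS/MS with multiple-reaction monitoring, followed by noncompartmental analysis.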

Data set [4] relates to JeKo-1. The data set is described as follows: Induction of apoptosis in human JeKo1 cells assessed as early apoptotic cells at 100 nM after 48 hrs by annexin V-FITC/propidium iodide staining-based flow cytometric method (reference value: 3.34 %). The format is functional. An outline of the steps:
as §1
In general terms: A flow cytometer gives signals particle by particle.

In data set [5] the test system is JeKo-1. Kind of data set: Induction of apoptosis in human JeKo1 cells assessed as late apoptotic cells at 10 nM after 48 hrs by annexin V-FITC/propidium iodide staining-based flow cytometric method (reference value: 3.07 %). The format is functional. The gist of the method: as §1
The next data set concerns the target Histone deacetylase 4 (Homo sapiens, UniProt P56524). Kind of data set: Inhibition of recombinant full length human HDAC4 expressed in sf9 insect cells using Ac-peptide-AMC as substrate after 1 hr by fluorescence assay.
A further data set concerns Leukemia cell. The data set is described as follows: Antiproliferative activity against human AML patient derived primary leukemia cells after 72 hrs by MTT assay. Format: functional, cell-based.
The target of data set [6] is T1, Histone deacetylase 1/2/3 (Homo sapiens) (UniProt Q13547+O15379+Q92769). The data set is described as follows: Inhibition of HDAC1/2/3 in human MM1S cells assessed as increase in H3 acetylation after 6 hrs by Western blot analysis. The format is cell-based. For orientation: Immunoblotting shows a protein as a band on a membrane.
Data set [7] concerns the target T1, Histone deacetylase 1/2/3 (Homo sapiens). Kind of data set: Inhibition of HDAC1/2/3 in human MM1S cells assessed as upregulation of H3 acetylation at 40 nM after 6 hrs by Western blot analysis. Format: cell-based.
Data set [8] has as its target T2, Protein deacetylase HDAC6 (Homo sapiens) (UniProt Q9UBN7).
T2 sequence (whole entry): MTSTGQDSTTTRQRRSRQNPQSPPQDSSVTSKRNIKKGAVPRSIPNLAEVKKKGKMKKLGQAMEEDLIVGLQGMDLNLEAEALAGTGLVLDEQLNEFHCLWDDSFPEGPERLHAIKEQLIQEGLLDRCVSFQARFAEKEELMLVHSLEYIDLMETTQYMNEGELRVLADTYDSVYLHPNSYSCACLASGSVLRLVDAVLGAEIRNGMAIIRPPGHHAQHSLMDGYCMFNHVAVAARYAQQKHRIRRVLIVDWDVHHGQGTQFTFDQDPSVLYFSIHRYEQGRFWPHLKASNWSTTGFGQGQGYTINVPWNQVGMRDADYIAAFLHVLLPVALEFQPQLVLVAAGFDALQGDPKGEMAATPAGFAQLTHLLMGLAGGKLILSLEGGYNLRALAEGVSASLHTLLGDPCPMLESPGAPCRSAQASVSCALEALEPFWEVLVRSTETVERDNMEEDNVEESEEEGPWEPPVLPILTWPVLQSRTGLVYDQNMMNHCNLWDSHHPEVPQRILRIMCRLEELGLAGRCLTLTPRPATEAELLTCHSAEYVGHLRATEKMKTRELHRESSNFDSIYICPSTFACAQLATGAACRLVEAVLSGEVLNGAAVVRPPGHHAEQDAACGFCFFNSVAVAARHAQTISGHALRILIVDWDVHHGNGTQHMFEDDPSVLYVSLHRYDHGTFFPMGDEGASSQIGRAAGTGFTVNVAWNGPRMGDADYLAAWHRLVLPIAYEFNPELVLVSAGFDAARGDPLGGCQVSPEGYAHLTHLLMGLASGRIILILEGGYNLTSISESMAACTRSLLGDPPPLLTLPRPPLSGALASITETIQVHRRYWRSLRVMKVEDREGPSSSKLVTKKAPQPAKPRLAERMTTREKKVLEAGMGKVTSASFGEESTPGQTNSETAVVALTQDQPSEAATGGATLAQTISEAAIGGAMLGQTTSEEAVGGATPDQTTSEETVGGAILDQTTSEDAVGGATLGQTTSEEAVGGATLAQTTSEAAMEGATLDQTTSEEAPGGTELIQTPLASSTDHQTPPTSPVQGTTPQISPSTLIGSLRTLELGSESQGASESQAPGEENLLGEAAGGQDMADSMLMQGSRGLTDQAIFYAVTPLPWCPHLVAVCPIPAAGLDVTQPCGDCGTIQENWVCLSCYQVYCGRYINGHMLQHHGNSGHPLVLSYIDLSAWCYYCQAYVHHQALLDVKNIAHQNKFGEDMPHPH
The data set is described as follows: Inhibition of HDAC6 in human MM1S cells assessed as increase in alpha tubulin acetylation after 6 hrs by Western blot analysis. Format: cell-based.

For data set [9], the system named is Daudi. The data set is described as follows: Antitumour activity against human Daudi cells xenografted in NOD/SCID mouse assessed as increase in acetylated H4 expression at 20 mg/kg, po treated on day 1,3 and 5 per week by immunohistochemical analysis. The format is functional, organism-based. An outline of the steps: (§3)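 Daudi s.c. xenografts in female NOD/SCID mice (5–6 weeks) were randomized six per group at 100–200 mm3. Dosing was 10 mg/kg i.v. or 20 mg/kg p.o. in 8% HP-β-CD on days 1, 3 and 5 weekly. Tumors were collected at study end for immunohistochemistry, with comparison to the control group.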

Data set [10] in a line: Half life in Sprague-Dawley rat at 5 mg/kg, iv measured upto 24 hrs by LC-MS/MS analysis. The format is ADME, organism-based. The settings on record: in vivo. The gist of the method: as §2
In a further data set the test system is MDA-MB-231. Kind of data set: Antiproliferative activity against human MDA-MB-231 cells after 72 hrs by MTT assay. The format is functional, cell-based. The settings on record: MDA-MB-231, 72 h.
Data set [11] can be described thus: AUC ( 0 to t) in Sprague-Dawley rat at 5 mg/kg, iv measured upto 24 hrs by LC-MS/MS analysis. Format: ADME, organism-based. On the set-up: dose 5 mg/kg, time < 24 hr, route intravenous. The settings on record: in vivo. The gist of the method:
as §2

Data set [12] has as its system Daudi. The data set is described as follows: Antitumour activity against human Daudi cells xenografted in NOD/SCID mouse assessed as DNA damage at 20 mg/kg, po treated on day 1,3 and 5 per week. The format is functional, organism-based. An outline of the steps:
as §3

In a further data set the test system is A2780S. The data set is described as follows: Antiproliferative activity against human A2780S cells after 72 hrs by MTT assay. The format is functional, cell-based.
Data set [13] relates to JeKo-1. The data set is described as follows: Cell cycle arrest in human JeKo1 cells assessed as accumulation at G2/M phase at 100 nM after 24 hrs by propidium iodide staining based flow cytometric analysis (reference value: 10.71 %). The format is functional.

Calls of active or inactive are those of the source. No cut-off for these calls is given here.

Histone deacetylase 4, sequence (P56524 whole entry): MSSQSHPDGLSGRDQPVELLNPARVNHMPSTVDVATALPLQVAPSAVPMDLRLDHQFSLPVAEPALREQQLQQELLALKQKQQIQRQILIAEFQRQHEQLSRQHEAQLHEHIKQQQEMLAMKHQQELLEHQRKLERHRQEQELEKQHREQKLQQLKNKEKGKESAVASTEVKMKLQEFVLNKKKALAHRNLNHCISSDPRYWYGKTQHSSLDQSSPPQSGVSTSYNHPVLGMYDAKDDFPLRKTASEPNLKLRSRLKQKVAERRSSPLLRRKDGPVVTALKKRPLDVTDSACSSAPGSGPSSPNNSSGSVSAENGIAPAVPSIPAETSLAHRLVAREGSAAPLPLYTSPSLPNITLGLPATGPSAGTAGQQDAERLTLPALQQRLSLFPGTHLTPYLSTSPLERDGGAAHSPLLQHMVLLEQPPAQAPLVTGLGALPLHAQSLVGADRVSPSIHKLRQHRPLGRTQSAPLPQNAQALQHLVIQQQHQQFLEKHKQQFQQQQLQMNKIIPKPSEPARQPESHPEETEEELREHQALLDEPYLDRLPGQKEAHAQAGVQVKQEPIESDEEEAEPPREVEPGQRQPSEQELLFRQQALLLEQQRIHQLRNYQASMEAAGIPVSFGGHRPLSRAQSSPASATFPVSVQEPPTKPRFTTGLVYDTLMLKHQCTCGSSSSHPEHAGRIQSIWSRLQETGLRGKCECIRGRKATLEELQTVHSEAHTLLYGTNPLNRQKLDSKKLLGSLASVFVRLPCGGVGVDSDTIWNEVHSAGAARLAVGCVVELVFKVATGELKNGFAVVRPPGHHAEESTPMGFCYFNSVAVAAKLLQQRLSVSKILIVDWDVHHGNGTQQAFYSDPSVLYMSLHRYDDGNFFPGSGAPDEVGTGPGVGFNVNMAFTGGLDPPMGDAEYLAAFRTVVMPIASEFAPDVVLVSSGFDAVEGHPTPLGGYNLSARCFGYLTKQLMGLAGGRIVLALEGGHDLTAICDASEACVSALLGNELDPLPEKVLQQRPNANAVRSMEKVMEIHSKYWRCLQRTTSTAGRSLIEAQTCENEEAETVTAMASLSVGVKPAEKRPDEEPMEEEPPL

For orientation: IC50 means the concentration at which inhibition is half-maximal. One may read the AUC(0-t) as the area under the concentration-time curve up to a stated or last time point. The low end stands for less exposure, the high end for more exposure. Usually half-life stands for how long it takes for the measured level to halve. Lower therefore signals rapid decline. In the case of `Cc1ccc(CN2CCC(c3noc(CN(C)c4ncc(C(=O)NO)cn4)n3)CC2)cc1`, the Activity result in the data set with JeKo-1 [1] was “Dose-dependent effect”; in data set [2], “Non-Toxic”; with JeKo-1 [4], 28.3%; in the data set with JeKo-1 [5], 2.24%; in the data set on JeKo-1 [13] it was 10.77%. Besides, the IC50 is 9.8 nM in the data set with MM1.S; 473 nM on Histone deacetylase 4; 21.2 to 61.1 nM with Leukemia cell; 25.6 nM in the data set on MDA-MB-231; 40 nM with A2780S. Besides, the AUC(0-t) at 24 h was 232 ng·h/mL in data set [3] and 433 ng·h/mL in data set [11]. Also, the inhibition entry in [6] and in [8] was “Dose-dependent effect” in each case. Moreover, the inhibition result in [7] is “Active”. Moreover, the outcome in the data set with Daudi [9] and in the data set on Daudi [12] was Active. In [10], the half-life was 23.4 min.
